In ChEMBL document CHEMBL3627626, “6-Substituted Pyrrolo[2,3-d]pyrimidine Thienoyl Regioisomers as Targeted Antifolates for Folate Receptor α and the Proton-Coupled Folate Transporter in Human Tumors” (J Med Chem, 2015):
Calls of active or inactive are those of the source. No cut-off for these calls is given here.

Experiments:
[1] = target: T1, Trifunctional purine biosynthetic protein adenosine-3 (Homo sapiens) (UniProt P22102); assay: Inhibition of GARFTase in human KB cells expressing FRalpha/PCFT/RFC assessed as cell growth inhibition after 96 hrs by CellTiter-Blue assay in presence of adenosine; format: cell-based
T1 sequence (whole entry): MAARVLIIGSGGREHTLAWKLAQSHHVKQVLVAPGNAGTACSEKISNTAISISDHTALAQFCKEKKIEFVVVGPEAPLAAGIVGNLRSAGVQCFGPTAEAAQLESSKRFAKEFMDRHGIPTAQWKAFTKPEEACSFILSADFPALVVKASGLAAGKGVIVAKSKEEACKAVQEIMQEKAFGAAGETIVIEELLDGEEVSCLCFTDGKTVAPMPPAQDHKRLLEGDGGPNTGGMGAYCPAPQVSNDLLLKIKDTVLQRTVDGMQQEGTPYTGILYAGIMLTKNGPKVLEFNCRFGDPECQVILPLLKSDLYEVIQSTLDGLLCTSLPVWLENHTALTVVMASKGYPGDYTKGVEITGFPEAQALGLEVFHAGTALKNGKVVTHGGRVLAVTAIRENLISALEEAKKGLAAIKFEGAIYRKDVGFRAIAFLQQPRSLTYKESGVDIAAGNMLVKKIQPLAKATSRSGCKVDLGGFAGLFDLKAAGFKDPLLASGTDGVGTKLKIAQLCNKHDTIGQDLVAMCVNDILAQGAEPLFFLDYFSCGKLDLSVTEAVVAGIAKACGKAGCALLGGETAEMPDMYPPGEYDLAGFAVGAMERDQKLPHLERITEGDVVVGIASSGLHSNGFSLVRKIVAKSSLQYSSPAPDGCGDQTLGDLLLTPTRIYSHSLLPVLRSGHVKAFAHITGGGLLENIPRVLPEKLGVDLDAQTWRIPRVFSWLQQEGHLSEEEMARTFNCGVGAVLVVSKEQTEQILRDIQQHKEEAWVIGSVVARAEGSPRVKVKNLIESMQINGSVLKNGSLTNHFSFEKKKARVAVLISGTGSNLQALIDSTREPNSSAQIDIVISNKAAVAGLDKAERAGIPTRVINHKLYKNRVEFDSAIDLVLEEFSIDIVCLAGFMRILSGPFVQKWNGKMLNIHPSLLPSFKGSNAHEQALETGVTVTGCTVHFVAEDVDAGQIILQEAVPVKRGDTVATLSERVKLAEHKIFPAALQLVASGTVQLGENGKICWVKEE

R2 = assay: Cytotoxicity against PCFT-null Chinese hamster R2 cells assessed as cell growth inhibition after 96 hrs by CellTiter-Blue assay; format: cell-based, Cricetulus griseus; conditions: R2, 96 h
IGROV-1 = assay: Antiproliferative activity against human IGROV1 cells after 96 hrs by CellTiter-Blue assay; format: functional, cell-based; conditions: IGROV-1, 96 h
Procedure, shortened: (§1)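 IGROV1 and SKOV3 cells plated at ~2500–5000 cells/well in folate-free RPMI 1640 with 10% dialyzed FBS, antibiotics and 2 nM LCV, over a range of drug concentrations, ±200 nM folic acid in parallel. Incubated up to 96 h. Viability read by Cell Titer Blue fluorescence (ex 560/em 590 nm).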

Mus musculus = assay: Toxicity in folate-replete diet fed NCR SCID mouse xenografted with human SKOV3 cells expressing RFC/PCFT/FRalpha assessed as body weight loss at 16 mg/kg, iv administered every 4 days on day 3, 7, 11; format: organism-based, SK-OV-3; conditions: in vivo, 96 h
[2] = target: T2, Trifunctional purine biosynthetic protein adenosine-3 (Homo sapiens, UniProt P22102); assay: Inhibition of human recombinant His-tagged GARFTase assessed as formation of 5,8-dideazafolate from 10-formyl-5,80-dideazafolic acid measured every 15 secs over 20 mins by spectrophotometric analysis
T2 sequence (P22102 whole entry): T1 sequence (whole entry)

KB = assay: Antiproliferative activity against human KB cells expressing FRalpha/PCFT/RFC assessed as cell growth inhibition after 96 hrs by CellTiter-Blue assay in presence of 200 nM folic acid; format: functional, cell-based
SK-OV-3 [3] = assay: Antiproliferative activity against human SKOV3 cells after 96 hrs by CellTiter-Blue assay in presence of 200 nM folic acid; format: functional, cell-based; conditions: SK-OV-3, 96 h; procedure, shortened: as §1
[4] = target: T3, Proton-coupled folate transporter (Homo sapiens) (UniProt Q96NT5); assay: Binding affinity to human PCFT expressed in Chinese hamster R2/PCFT4 cells assessed as cell growth inhibition after 96 hrs by CellTiter-Blue assay in presence of 200 nM folic acid; format: cell-based
T3 sequence (whole entry): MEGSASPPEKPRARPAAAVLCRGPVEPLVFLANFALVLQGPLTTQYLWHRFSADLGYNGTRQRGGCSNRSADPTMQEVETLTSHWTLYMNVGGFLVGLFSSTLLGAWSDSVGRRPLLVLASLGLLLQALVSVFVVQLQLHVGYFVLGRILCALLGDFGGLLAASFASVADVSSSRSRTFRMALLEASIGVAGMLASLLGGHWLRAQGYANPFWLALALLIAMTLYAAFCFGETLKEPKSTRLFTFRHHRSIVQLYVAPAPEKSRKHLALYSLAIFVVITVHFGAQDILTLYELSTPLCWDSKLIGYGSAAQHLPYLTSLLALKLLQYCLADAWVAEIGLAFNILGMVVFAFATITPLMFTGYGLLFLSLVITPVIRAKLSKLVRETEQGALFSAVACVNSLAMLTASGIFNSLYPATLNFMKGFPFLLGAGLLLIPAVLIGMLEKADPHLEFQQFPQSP
Procedure, shortened: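 Human-PCFT-transfected R2 CHO cells, precultured with G418, were plated at ~2500–5000 cells/well across a range of drug concentrations. Medium was folate-free RPMI 1640 (pH 7.2) with 25 nM LCV and 10% dialyzed FBS. Parallel wells received 200 nM folic acid. Incubated up to 96 h, then read with CellTiter Blue fluorescence (ex 560/em 590 nm).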

[5] = target: T1, Trifunctional purine biosynthetic protein adenosine-3 (Homo sapiens); assay: Inhibition of GARFTase in human KB cells expressing FRalpha/PCFT/RFC assessed as cell growth inhibition after 96 hrs by CellTiter-Blue assay in presence of thymidine; format: cell-based
[6] = target: Folate receptor alpha (Homo sapiens) (UniProt P15328); assay: Displacement of [3H]-folic acid from human FRalpha expressed in Chinese hamster RT16 cells after 15 mins relative to folic acid; format: cell-based
Procedure, shortened: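 Competitive binding to surface folate receptor on RT16 (FRα) or D4 (FRβ) CHO cells. Cells were acid-washed (pH 3.5) to strip bound folate, then incubated in HEPES-buffered saline pH 7.4 with 50 nM [3H]folic acid plus unlabeled ligand (0–1000 nM) for 15 min at 0 °C. Bound label was normalised to protein. Affinity is the inverse molar ratio for 50% displacement, with folic acid set to 1. Mean of 4–10 experiments ±SE.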

SK-OV-3 [7] = assay: Antitumor activity against human SKOV3 cells expressing RFC/PCFT/FRalpha xenografted in folate-deficient diet fed NCR SCID mouse assessed as tumor growth inhibition at 16 mg/kg, iv administered every 4 days on day 3, 7, 11 measured on day 21 relative to control; format: functional
Procedure, shortened: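 Ten-week-old female NCR SCID mice, fed a folate-deficient or standard folate-replete diet, were implanted subcutaneously and bilaterally with SKOV3 tumour fragments. Randomised at 5 mice/group. Dosed intravenously, 0.2 mL per injection, in 5% ethanol/1% Tween-80/0.5% NaHCO3 in water at pH 6.5, on days 3, 7 and 11. Tumours measured twice weekly and mice weighed daily. T/C taken on day 21; growth delay and log cell kill also reported.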

Chain of Folate receptor alpha (Homo sapiens) (P15328 25-234 limits assumed): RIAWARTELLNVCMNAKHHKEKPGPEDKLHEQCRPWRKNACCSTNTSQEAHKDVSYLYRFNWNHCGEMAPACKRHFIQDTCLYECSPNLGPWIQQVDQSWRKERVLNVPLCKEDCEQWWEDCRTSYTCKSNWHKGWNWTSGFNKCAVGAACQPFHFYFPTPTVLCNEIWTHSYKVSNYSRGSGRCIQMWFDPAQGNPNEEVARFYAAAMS

Nc1nc2[nH]c(CCCc3cc(C(=O)N[C@@H](CCC(=O)O)C(=O)O)cs3)cc2c(=O)[nH]1
inhibition [1]: inactive
IC50 (R2): 290 nM
IC50 (IGROV-1): 0.77 nM
Activity (Mus musculus): Non-toxic
Ki [2]: 9.1 nM
IC50 (KB): 105 nM
IC50 (SK-OV-3 [3]): 76 nM
Activity [4]: Active
inhibition [5]: Active
Activity [6]: 60%
T/C (SK-OV-3 [7]): 15%
